Experimental data: ChEMBL document CHEMBL1833848, “New betulinic acid derivatives as potent proteasome inhibitors” (Bioorg Med Chem Lett, 2011)
Active and inactive are the calls of the source. The calls are words filed in the database; no cut-off is given here. Where a SMILES comes first, the peptide text is derived from it.

Legend:
[1] = Inhibition of human 20S proteasome chymotrypsin-like activity using Suc-Leu-Leu-Val-Tyr-AMC fluorogenic substrate by fluorimetry
Summary of the method: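 IC50 values are the averages of three independent experiments.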

Homo sapiens [2] = species on record: Homo sapiens; experiment: Ratio of bevirimat IC50 to compound IC50 for human 20S proteasome
Homo sapiens [3] = species on record: Homo sapiens; experiment: Ratio of lactacystin IC50 to compound IC50 for human 20S proteasome
Homo sapiens [4] = species on record: Homo sapiens; experiment: Ratio of LLM-F IC50 to compound IC50 for human 20S proteasome
Homo sapiens [5] = species on record: Homo sapiens; experiment: Inhibition of human 20S proteasome caspase-like activity using (Z)-LLE-bNA fluorogenic substrate by fluorimetry
[6] = Inhibition of human 20S proteasome trypsin-like activity using Bz-VGR-AMC fluorogenic substrate by fluorimetry
[7] = system: Human immunodeficiency virus 1; experiment: Antiviral activity against drug-resistant HIV1 isolate; assay type: functional, organism-based
[8] = system: Human immunodeficiency virus 1; experiment: Antiviral activity against HIV1; assay type: functional, organism-based

SMILES | IC50 [1] [µM] | further results
CSCC[C@@H](C=O)NC(=O)[C@H](CC(C)C)NC(=O)[C@H](CC(C)C)NC(C)=O (Ac-Leu-Leu-Met-aldehyde) | 5.25 | 
C=C(C)[C@@H]1CC[C@]2(C(=O)O)CC[C@]3(C)[C@H](CC[C@H]4C3(C)CC[C@H]3C(C)(C)[C@@H](OC(=O)C5CC=CCC5C(=O)O)CC[C@@]34C)[C@@H]12 (single isomer, unassigned) | 2.96 | 
C=C(C)[C@@H]1CC[C@]2(C(=O)NCCCCCCCC(=O)N[C@@H](CC(C)C)[C@H](O)CC(=O)O)CC[C@]3(C)[C@H](CC[C@H]4C3(C)CC[C@H]3C(C)(C)[C@@H](O)CC[C@@]34C)[C@@H]12 (single isomer, unassigned) | > 40 | 
C=C(C)[C@@H]1CC[C@]2(C(=O)O)CC[C@]3(C)[C@H](CC[C@H]4C3(C)CC[C@H]3C(C)(C)[C@@H](OC(=O)c5cc(OC)c(OC)c(OC)c5)CC[C@@]34C)[C@@H]12 (single isomer, unassigned) | > 40 | 
C=C(C)[C@@H]1CC[C@]2(C(=O)O)CC[C@]3(C)[C@H](CC[C@H]4C3(C)CC[C@H]3C(C)(C)[C@@H](OC(=O)c5ccc6c(c5)OCO6)CC[C@@]34C)[C@@H]12 (single isomer, unassigned) | > 40 | 
C=C(C)[C@@H]1CC[C@]2(C(=O)O)CC[C@]3(C)[C@H](CC[C@H]4C3(C)CC[C@H]3C(C)(C)[C@@H](OC(=O)c5cc(OC)c(OC)cc5OC)CC[C@@]34C)[C@@H]12 (single isomer, unassigned) | 10.9 | 
C=C(C)[C@@H]1CC[C@]2(C(=O)O)CC[C@]3(C)[C@H](CC[C@H]4C3(C)CC[C@H]3C(C)(C)[C@@H](OC(=O)c5ccc(OC)c(OC)c5)CC[C@@]34C)[C@@H]12 (single isomer, unassigned) | > 40 | 
C=C(C)[C@@H]1CC[C@]2(C(=O)O)CC[C@]3(C)[C@H](CC[C@H]4C3(C)CC[C@H]3C(C)(C)[C@@H](OC(=O)c5ccccc5Br)CC[C@@]34C)[C@@H]12 (single isomer, unassigned) | 7.99 | 
C=C(C)[C@@H]1CC[C@]2(C(=O)O)CC[C@]3(C)[C@H](CC[C@H]4C3(C)CC[C@H]3C(C)(C)[C@@H](OC(=O)c5ccc(Br)cc5)CC[C@@]34C)[C@@H]12 (single isomer, unassigned) | > 40 | 
C=C(C)[C@@H]1CC[C@]2(C(=O)O)CC[C@]3(C)[C@H](CC[C@H]4C3(C)CC[C@H]3C(C)(C)[C@@H](OC(=O)c5cccc(Br)c5)CC[C@@]34C)[C@@H]12 (single isomer, unassigned) | 7.05 | 
C=C(C)[C@@H]1CC[C@]2(C(=O)O)CC[C@]3(C)[C@H](CC[C@H]4C3(C)CC[C@H]3C(C)(C)[C@@H](OC(=O)Cc5cccc(CC(=O)O)c5)CC[C@@]34C)[C@@H]12 (single isomer, unassigned) | 1.42 | Ratio IC50 (Homo sapiens [2]): 6; Ratio IC50 (Homo sapiens [3]): 4; Ratio IC50 (Homo sapiens [4]): 4
C=C(C)[C@@H]1CC[C@]2(C(=O)O)CC[C@]3(C)[C@H](CC[C@H]4C3(C)CC[C@H]3C(C)(C)[C@@H](OC(=O)COCC(=O)O)CC[C@@]34C)[C@@H]12 (single isomer, unassigned) | > 40 | 
C=C(C)[C@@H]1CC[C@]2(C(=O)N[C@@H](CC(C)C)C(=O)O)CC[C@]3(C)[C@H](CC[C@H]4C3(C)CC[C@H]3C(C)(C)[C@@H](O)CC[C@@]34C)[C@@H]12 (single isomer, unassigned) | > 40 | 
C=C(CBr)[C@@H]1CC[C@]2(C(=O)N[C@@H](CC(C)C)C(=O)O)CC[C@]3(C)[C@H](CC[C@H]4C3(C)CC[C@H]3C(C)(C)[C@@H](O)CC[C@@]34C)[C@@H]12 (single isomer, unassigned) | 5.85 | 
C=C(COCCC)[C@@H]1CC[C@]2(C(=O)N[C@@H](CC(C)C)C(=O)O)CC[C@]3(C)[C@H](CC[C@H]4C3(C)CC[C@H]3C(C)(C)[C@@H](O)CC[C@@]34C)[C@@H]12 (single isomer, unassigned) | 3.67 | 
C=C(COCCc1ccc(F)cc1)[C@@H]1CC[C@]2(C(=O)N[C@@H](CC(C)C)C(=O)O)CC[C@]3(C)[C@H](CC[C@H]4C3(C)CC[C@H]3C(C)(C)[C@@H](O)CC[C@@]34C)[C@@H]12 (single isomer, unassigned) | 2.4 | 
C=C(COCCc1ccc(Cl)cc1)[C@@H]1CC[C@]2(C(=O)N[C@@H](CC(C)C)C(=O)O)CC[C@]3(C)[C@H](CC[C@H]4C3(C)CC[C@H]3C(C)(C)[C@@H](O)CC[C@@]34C)[C@@H]12 (single isomer, unassigned) | 1.8 | Ratio IC50 (Homo sapiens [3]): 3; Ratio IC50 (Homo sapiens [4]): 3
C=C(COCCN1CCOCC1)[C@@H]1CC[C@]2(C(=O)N[C@@H](CC(C)C)C(=O)O)CC[C@]3(C)[C@H](CC[C@H]4C3(C)CC[C@H]3C(C)(C)[C@@H](O)CC[C@@]34C)[C@@H]12 (single isomer, unassigned) | 3.13 | 
C=C(COCCc1ccccc1)[C@@H]1CC[C@]2(C(=O)N[C@@H](CC(C)C)C(=O)O)CC[C@]3(C)[C@H](CC[C@H]4C3(C)CC[C@H]3C(C)(C)[C@@H](O)CC[C@@]34C)[C@@H]12 (single isomer, unassigned) | 2.47 | 
C=C(COCCc1ccc(OC)cc1)[C@@H]1CC[C@]2(C(=O)N[C@@H](CC(C)C)C(=O)O)CC[C@]3(C)[C@H](CC[C@H]4C3(C)CC[C@H]3C(C)(C)[C@@H](O)CC[C@@]34C)[C@@H]12 (single isomer, unassigned) | 3.34 | 
C=C(COCC)[C@@H]1CC[C@]2(C(=O)N[C@@H](CC(C)C)C(=O)O)CC[C@]3(C)[C@H](CC[C@H]4C3(C)CC[C@H]3C(C)(C)[C@@H](O)CC[C@@]34C)[C@@H]12 (single isomer, unassigned) | 13.2 | 
C=C(COCCc1ccc(Br)cc1)[C@@H]1CC[C@]2(C(=O)N[C@@H](CC(C)C)C(=O)O)CC[C@]3(C)[C@H](CC[C@H]4C3(C)CC[C@H]3C(C)(C)[C@@H](O)CC[C@@]34C)[C@@H]12 (single isomer, unassigned) | 1.56 | Ratio IC50 (Homo sapiens [3]): 3; Ratio IC50 (Homo sapiens [4]): 3
C=C(C)[C@@H]1CC[C@]2(C(=O)O)CC[C@]3(C)[C@H](CC[C@H]4C3(C)CC[C@H]3C(C)(C)[C@@H](OC(=O)c5ccccc5)CC[C@@]34C)[C@@H]12 (single isomer, unassigned) | 11.1 | 
C=C(C)[C@@H]1CC[C@]2(C(=O)O)CC[C@]3(C)[C@H](CC[C@@H]4[C@@]5(C)CC[C@H](OC(=O)CC(C)(C)C(=O)O)C(C)(C)[C@@H]5CC[C@]43C)[C@@H]12 [BEVIRIMAT] | 9.2 | inhibition (Homo sapiens [5]): inactive; IC50 [6]: 26.3 µM; EC50 [7]: < 0.01 µM; EC50 [8]: < 0.01 µM
